Data: ChEMBL document CHEMBL1126070, “Bisquinolines. 1. N,N-bis(7-chloroquinolin-4-yl)alkanediamines with potential against chloroquine-resistant malaria” (J Med Chem, 1992)

Tested on: Plasmodium berghei
Test: In vivo antimalarial activity against Plasmodium berghei infected mice (Mus musculus) at 320 mg/kg
Settings: not given

For `Clc1ccc2c(NC3CCCCC3Nc3ccnc4cc(Cl)ccc34)ccnc2c1` (configuration not stated), the T-C was over 60 days.

Tested on: Plasmodium berghei
Test: In vivo antimalarial activity against Plasmodium berghei infected mice (Mus musculus) at 640 mg/kg
Format: functional
Settings: not given

With `CC(CCCNc1ccnc2cc(Cl)ccc12)CNc1ccnc2cc(Cl)ccc12` (configuration not stated) the T-C was over 60 days.
Work on `Clc1ccc2c(NCCCCCCNc3ccnc4cc(Cl)ccc34)ccnc2c1` yielded a T-C of over 60 days.
`CCN(CC)CCCC(C)Nc1ccnc2cc(Cl)ccc12` (configuration not stated) [CHLOROQUINE] gave a T-C of over 60 days.
`CC(CNc1ccnc2cc(Cl)ccc12)Nc1ccnc2cc(Cl)ccc12` (configuration not stated) showed a T-C of over 60 days.
Work on `Clc1ccc2c(NCCCCCNc3ccnc4cc(Cl)ccc34)ccnc2c1` yielded a T-C of over 60 days.

In order of rising T-C:
1. Clc1ccc2c(NCCCCCCCCCCCCNc3ccnc4cc(Cl)ccc34)ccnc2c1  0 days
2. Clc1ccc2c(NCCCCCCCCCCNc3ccnc4cc(Cl)ccc34)ccnc2c1  0.6 days
3. Clc1ccc2c(NCCCNc3ccnc4cc(Cl)ccc34)ccnc2c1  1.2 days
4. Clc1ccc2c(NCCNc3ccnc4cc(Cl)ccc34)ccnc2c1  1.4 days
5. Clc1ccc2c(NCCCCNc3ccnc4cc(Cl)ccc34)ccnc2c1  5.6 days

Tested on: Plasmodium falciparum
Test: In vitro activity against Plasmodium falciparum D6
Format: functional, organism-based
Settings: not given
Summary of the method: (§1)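 Test compounds dissolved in DMSO and serially diluted in culture medium. Erythrocytes at 0.25 to 0.5% parasitemia added in 96-well microdilution plates to a final hematocrit of 1.5%. Activity indexed by inhibition of [3H]hypoxanthine uptake. IC50 derived from this uptake.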

In order of rising IC50:
1. Clc1ccc2c(NC3CCCCC3Nc3ccnc4cc(Cl)ccc34)ccnc2c1 (configuration not stated)  1 nM
2. Clc1ccc2c(NCCCCCCCNc3ccnc4cc(Cl)ccc34)ccnc2c1  1.9 nM
3. Clc1ccc2c(NCCCCCNc3ccnc4cc(Cl)ccc34)ccnc2c1  2.5 nM
4. CC(CCCNc1ccnc2cc(Cl)ccc12)CNc1ccnc2cc(Cl)ccc12 (configuration not stated)  2.7 nM
5. Clc1ccc2c(NCCCCCCCCCNc3ccnc4cc(Cl)ccc34)ccnc2c1  3 nM
6. CC(CNc1ccnc2cc(Cl)ccc12)Nc1ccnc2cc(Cl)ccc12 (configuration not stated)  3.5 nM
7. Clc1ccc2c(NCCCCCCCCNc3ccnc4cc(Cl)ccc34)ccnc2c1  5.6 nM
8. Clc1ccc2c(NCCCCCCCCCCNc3ccnc4cc(Cl)ccc34)ccnc2c1  5.7 nM
9. Clc1ccc2c(N3CCN(CCCN4CCN(c5ccnc6cc(Cl)ccc56)CC4)CC3)ccnc2c1 [PIPERAQUINE]  8.3 nM
10. Clc1ccc2c(NCCCNc3ccnc4cc(Cl)ccc34)ccnc2c1  15 nM
11. Clc1ccc2c(NCCNc3ccnc4cc(Cl)ccc34)ccnc2c1  17 nM
12. Clc1ccc2c(NCCCCCCNc3ccnc4cc(Cl)ccc34)ccnc2c1  21 nM
13. Clc1ccc2c(NCCCCCCCCCCCCNc3ccnc4cc(Cl)ccc34)ccnc2c1  60 nM
14. Clc1ccc2c(NCCCCNc3ccnc4cc(Cl)ccc34)ccnc2c1  390 nM

Tested on: Plasmodium berghei
Test: In vivo antimalarial activity against Plasmodium berghei infected mice (Mus musculus) at 640 mg/kg; Skin lesions at injection site
Format: functional, organism-based
Design: dose 640 mg/kg
Settings: Skin of body
Summary of the method: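 P. berghei (KBG 173) infected male mice, 5 per dose, given a single subcutaneous dose 3 days post-infection. Injection sites examined for skin lesions.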

For `Clc1ccc2c(NCCCCCCCCCNc3ccnc4cc(Cl)ccc34)ccnc2c1`, the T-C was “Lesions 15A”.

Tested on: Plasmodium berghei
Test: In vivo antimalarial activity against Plasmodium berghei infected mice (Mus musculus) at 160 mg/kg
Format: functional
Settings: not given

In order of falling T-C:
1. Clc1ccc2c(NCCCCCCCCCNc3ccnc4cc(Cl)ccc34)ccnc2c1  7.4 days
2. Clc1ccc2c(NCCCCCCCNc3ccnc4cc(Cl)ccc34)ccnc2c1  7.2 days
3. CC(CNc1ccnc2cc(Cl)ccc12)Nc1ccnc2cc(Cl)ccc12 (configuration not stated)  5.7 days
4. Clc1ccc2c(NCCCCCNc3ccnc4cc(Cl)ccc34)ccnc2c1  5.1 days
5. Clc1ccc2c(NCCCCCCNc3ccnc4cc(Cl)ccc34)ccnc2c1  3.9 days
6. CC(CCCNc1ccnc2cc(Cl)ccc12)CNc1ccnc2cc(Cl)ccc12 (configuration not stated)  3.6 days
7. Clc1ccc2c(NCCCCNc3ccnc4cc(Cl)ccc34)ccnc2c1  2.3 days
8. Clc1ccc2c(NCCCCCCCCNc3ccnc4cc(Cl)ccc34)ccnc2c1  1 days
9. Clc1ccc2c(NCCNc3ccnc4cc(Cl)ccc34)ccnc2c1  0.4 days
10. Clc1ccc2c(NCCCNc3ccnc4cc(Cl)ccc34)ccnc2c1  0.4 days
11. Clc1ccc2c(NCCCCCCCCCCNc3ccnc4cc(Cl)ccc34)ccnc2c1  0.2 days
12. Clc1ccc2c(NCCCCCCCCCCCCNc3ccnc4cc(Cl)ccc34)ccnc2c1  -0.2 days

For `CCN(CC)CCCC(C)Nc1ccnc2cc(Cl)ccc12` (configuration not stated) [CHLOROQUINE], the T-C was over 60 days.
With `Clc1ccc2c(NC3CCCCC3Nc3ccnc4cc(Cl)ccc34)ccnc2c1` (configuration not stated) the T-C was over 60 days.

Tested on: Plasmodium falciparum
Test: In vitro activity against Plasmodium falciparum W-2
Format: functional, organism-based
Settings: not given
Summary of the method: as §1

In order of falling IC50:
1. Clc1ccc2c(NCCCNc3ccnc4cc(Cl)ccc34)ccnc2c1  83 nM
2. Clc1ccc2c(NCCCCNc3ccnc4cc(Cl)ccc34)ccnc2c1  81 nM
3. Clc1ccc2c(NCCCCCCCCCCCCNc3ccnc4cc(Cl)ccc34)ccnc2c1  31 nM
4. Clc1ccc2c(NCCNc3ccnc4cc(Cl)ccc34)ccnc2c1  27 nM
5. Clc1ccc2c(NCCCCCCNc3ccnc4cc(Cl)ccc34)ccnc2c1  23 nM
6. Clc1ccc2c(N3CCN(CCCN4CCN(c5ccnc6cc(Cl)ccc56)CC4)CC3)ccnc2c1 [PIPERAQUINE]  16 nM
7. Clc1ccc2c(NCCCCCCCNc3ccnc4cc(Cl)ccc34)ccnc2c1  4.3 nM
8. CC(CNc1ccnc2cc(Cl)ccc12)Nc1ccnc2cc(Cl)ccc12 (configuration not stated)  3.9 nM
9. Clc1ccc2c(NCCCCCNc3ccnc4cc(Cl)ccc34)ccnc2c1  3.8 nM
10. Clc1ccc2c(NCCCCCCCCCCNc3ccnc4cc(Cl)ccc34)ccnc2c1  3.4 nM
11. Clc1ccc2c(NCCCCCCCCNc3ccnc4cc(Cl)ccc34)ccnc2c1  3.1 nM
12. CC(CCCNc1ccnc2cc(Cl)ccc12)CNc1ccnc2cc(Cl)ccc12 (configuration not stated)  3 nM
13. Clc1ccc2c(NCCCCCCCCCNc3ccnc4cc(Cl)ccc34)ccnc2c1  2.3 nM
14. Clc1ccc2c(NC3CCCCC3Nc3ccnc4cc(Cl)ccc34)ccnc2c1 (configuration not stated)  1.4 nM

Tested on: not listed separately
Test: Resistance index was measured as the ratio of IC50 of Plasmodium falciparum W-2 clone / IC50 of P. falciparum D-6 clone
Format: functional
Settings: not given
Summary of the method: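 P. falciparum clones D-6 (mefloquine-resistant) and W-2 (CQ-, pyrimethamine-, sulfadoxine- and quinine-resistant) were tested in parallel. Compounds were dissolved in DMSO and serially diluted in culture medium. Infected erythrocytes at 0.25–0.5% parasitemia were added to a final 1.5% hematocrit. IC50 for each clone came from inhibition of tritiated hypoxanthine uptake, and the index is IC50(W-2)/IC50(D-6).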

In order of falling Resistance index:
1. Clc1ccc2c(NCCCNc3ccnc4cc(Cl)ccc34)ccnc2c1  5.5
2. Clc1ccc2c(NCCCCCCCNc3ccnc4cc(Cl)ccc34)ccnc2c1  2.3
3. Clc1ccc2c(N3CCN(CCCN4CCN(c5ccnc6cc(Cl)ccc56)CC4)CC3)ccnc2c1 [PIPERAQUINE]  1.9
4. Clc1ccc2c(NCCNc3ccnc4cc(Cl)ccc34)ccnc2c1  1.6
5. Clc1ccc2c(NCCCCCNc3ccnc4cc(Cl)ccc34)ccnc2c1  1.5
6. Clc1ccc2c(NC3CCCCC3Nc3ccnc4cc(Cl)ccc34)ccnc2c1 (configuration not stated)  1.4
7. CC(CCCNc1ccnc2cc(Cl)ccc12)CNc1ccnc2cc(Cl)ccc12 (configuration not stated)  1.1
8. Clc1ccc2c(NCCCCCCNc3ccnc4cc(Cl)ccc34)ccnc2c1  1.1
9. CC(CNc1ccnc2cc(Cl)ccc12)Nc1ccnc2cc(Cl)ccc12 (configuration not stated)  1.1
10. Clc1ccc2c(NCCCCCCCCCNc3ccnc4cc(Cl)ccc34)ccnc2c1  0.8
11. Clc1ccc2c(NCCCCCCCCNc3ccnc4cc(Cl)ccc34)ccnc2c1  0.6
12. Clc1ccc2c(NCCCCCCCCCCNc3ccnc4cc(Cl)ccc34)ccnc2c1  0.6
13. Clc1ccc2c(NCCCCCCCCCCCCNc3ccnc4cc(Cl)ccc34)ccnc2c1  0.5
14. Clc1ccc2c(NCCCCNc3ccnc4cc(Cl)ccc34)ccnc2c1  0.2

Tested on: Plasmodium berghei
Test: In vivo antimalarial activity against Plasmodium berghei infected mice (Mus musculus) at 640 mg/kg; C-1
Format: functional, organism-based
Design: dose 640 mg/kg
Settings: not given

With `Clc1ccc2c(NCCCCCCCCNc3ccnc4cc(Cl)ccc34)ccnc2c1` the T-C was “Curative-1”.

Tested on: Plasmodium berghei
Test: In vivo antimalarial activity against Plasmodium berghei infected mice (Mus musculus) at 40 mg/kg
Format: functional
Settings: not given

In order of falling T-C:
1. Clc1ccc2c(NC3CCCCC3Nc3ccnc4cc(Cl)ccc34)ccnc2c1 (configuration not stated)  8.5 days
2. CC(CNc1ccnc2cc(Cl)ccc12)Nc1ccnc2cc(Cl)ccc12 (configuration not stated)  3.4 days
3. Clc1ccc2c(NCCCCCCCCCNc3ccnc4cc(Cl)ccc34)ccnc2c1  3.1 days
4. Clc1ccc2c(NCCCCCCCNc3ccnc4cc(Cl)ccc34)ccnc2c1  2.6 days
5. CC(CCCNc1ccnc2cc(Cl)ccc12)CNc1ccnc2cc(Cl)ccc12 (configuration not stated)  1.2 days
6. Clc1ccc2c(NCCCCCNc3ccnc4cc(Cl)ccc34)ccnc2c1  1 days
7. Clc1ccc2c(NCCCCNc3ccnc4cc(Cl)ccc34)ccnc2c1  0.5 days
8. Clc1ccc2c(NCCCCCCNc3ccnc4cc(Cl)ccc34)ccnc2c1  0.4 days
9. Clc1ccc2c(NCCCCCCCCCCNc3ccnc4cc(Cl)ccc34)ccnc2c1  0.2 days
10. Clc1ccc2c(NCCCNc3ccnc4cc(Cl)ccc34)ccnc2c1  0.2 days
11. Clc1ccc2c(NCCCCCCCCCCCCNc3ccnc4cc(Cl)ccc34)ccnc2c1  0 days
12. Clc1ccc2c(NCCNc3ccnc4cc(Cl)ccc34)ccnc2c1  0 days
13. Clc1ccc2c(NCCCCCCCCNc3ccnc4cc(Cl)ccc34)ccnc2c1  -0.2 days
